From ChEMBL document CHEMBL1124456, “Synthesis and structure-activity relationship of substituted tetrahydro- and hexahydro-1,2-benzisothiazol-3-one 1,1-dioxides and thiadiazinones: potential anxiolytic agents” (J Med Chem, 1989)
pKi: −log10 of the molar value. Calls of active or inactive are those of the source. The calls are words filed in the database; no cut-off is given here.

Experiments:
Rattus norvegicus [1] = species on record: Rattus norvegicus; test: Antipsychotic activity was evaluated from the ability to block discrete trial conditioned avoidance response (CAR) of rats; type: functional
Method in brief: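 Male CD rats (about 400–450 g) trained in discrete-trial avoidance. Compound given ip or po 30 min before testing, at 20 or 40 mg/kg or over a dose range, with at least five rats per dose. Intertrial, avoidance, escape and no-response trials were recorded. Avoidance block is the percentage of trials without avoidance. AB50 comes from a least-squares dose–effect regression line.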

Rattus norvegicus [2] = test: Compound was tested for antagonism of apomorphine-induced climbing behavior, after intraperitoneal dosing; type: functional; settings: ip
Rattus norvegicus [3] = test: Compound was tested for antagonism of apomorphine-induced stereotyped behavior, after intraperitoneal dosing; NA is Inactive; type: functional, organism-based
Method in brief: (§1)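 High-dose apomorphine-induced stereotyped behavior procedure. Test agents were given ip at doses up to 60 mg/kg.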

Rattus norvegicus [4] = test: In vivo ability (10.0 mg/kg) was to elicit serotonin syndrome in rat; type: functional
Method in brief: (§2)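 Rat in vivo test adapted from published serotonin syndrome methods. Agents given ip; 5-MeO-DMT at 3.0 mg/kg ip was used to elicit the syndrome. Behaviour rated and reported as mean total score (±SEM).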

Rattus norvegicus [5] = test: In vivo ability (10.0 mg/kg) was to antagonize serotonin syndrome in rat; type: functional; method in brief: as §2
[6] = molecular target: T1, 5-hydroxytryptamine receptor 1A (Rattus norvegicus) (UniProt P19327); test: In vitro ability to inhibit [3H]8-OH-DPAT binding to 5-hydroxytryptamine 1A receptor of rat hippocampus at 1 uM; type: tissue-based
T1 sequence (whole entry): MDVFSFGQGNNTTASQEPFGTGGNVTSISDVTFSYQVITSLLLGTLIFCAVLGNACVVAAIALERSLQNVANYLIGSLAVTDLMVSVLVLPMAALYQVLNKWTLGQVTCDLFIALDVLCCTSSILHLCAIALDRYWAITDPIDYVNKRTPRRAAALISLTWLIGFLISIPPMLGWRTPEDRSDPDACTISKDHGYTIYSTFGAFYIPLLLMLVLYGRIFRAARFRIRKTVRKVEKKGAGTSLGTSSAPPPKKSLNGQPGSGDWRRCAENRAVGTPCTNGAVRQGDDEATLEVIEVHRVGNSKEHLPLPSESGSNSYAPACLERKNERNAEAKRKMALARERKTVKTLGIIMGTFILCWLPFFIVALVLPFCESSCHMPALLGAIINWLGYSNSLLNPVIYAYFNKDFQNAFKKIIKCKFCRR

[7] = molecular target: D(2) dopamine receptor (Rattus norvegicus) (UniProt P61169); test: Inhibition of [3H]spiperone binding to Dopamine receptor D2 of rat limbic structures; type: tissue-based; set-up: concentration or dose not given beside the values; settings: Limbic system, concentration not given here
Sequence of D(2) dopamine receptor (Rattus norvegicus) (P61169 whole entry): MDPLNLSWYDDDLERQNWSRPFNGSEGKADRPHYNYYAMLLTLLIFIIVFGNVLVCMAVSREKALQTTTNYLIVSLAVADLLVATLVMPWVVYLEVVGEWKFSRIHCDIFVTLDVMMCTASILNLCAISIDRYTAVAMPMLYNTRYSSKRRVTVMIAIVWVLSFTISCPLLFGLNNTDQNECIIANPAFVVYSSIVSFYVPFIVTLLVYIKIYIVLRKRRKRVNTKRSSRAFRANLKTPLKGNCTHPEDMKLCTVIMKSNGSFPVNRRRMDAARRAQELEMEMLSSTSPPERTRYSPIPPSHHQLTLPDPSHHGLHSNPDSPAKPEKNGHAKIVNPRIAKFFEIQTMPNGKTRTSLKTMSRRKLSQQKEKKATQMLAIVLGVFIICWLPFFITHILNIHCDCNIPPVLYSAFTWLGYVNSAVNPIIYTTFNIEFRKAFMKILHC

Rattus norvegicus [8] = species on record: Rattus norvegicus; test: Anti-psychotic activity from the ability to block discrete trial conditioned avoidance response (CAR) of rats.; type: functional
Method in brief: (§3)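 Discrete-trial conditioned avoidance in male CD rats kept at about 400–450 g body weight. Dosing was ip or po, 30 min before testing, with at least five rats per dose (20 or 40 mg/kg, or a dose range). Computer recorded intertrial, avoidance and escape responses and no-response trials. Avoidance-block trials were taken as % of total trials, with control avoidance set at 100%. AB50 came from a least-squares dose-effect regression line.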

[9] = molecular target: T2, 5-hydroxytryptamine receptor 1A (Rattus norvegicus, UniProt P19327); test: In vitro ability to inhibit [3H]8-OH-DPAT binding to 5-hydroxytryptamine 1A receptor of rat hippocampus and value ranges from 27 - 42; type: tissue-based
T2 sequence (P19327 whole entry): T1 sequence (whole entry)

[10] = molecular target: D(2) dopamine receptor (Rattus norvegicus) (UniProt P61169); test: Inhibition of [3H]-spiperone binding to dopamine receptor D2 of rat limbic structures at 1 uM.; settings: Limbic system
[11] = molecular target: T1, 5-hydroxytryptamine receptor 1A (Rattus norvegicus); test: In vitro ability to inhibit [3H]-8-OH-DPAT binding to 5-hydroxytryptamine 1A receptor of rat hippocampus at 1 uM; type: tissue-based
[12] = molecular target: D(2) dopamine receptor (Rattus norvegicus) (UniProt P61169); test: Compound was tested in vitro at for the ability to inhibit [3H]spiperone binding to Dopamine receptor D2 of rat limbic structures at 3 uM; type: tissue-based; settings: Limbic system
[13] = molecular target: T3, Adrenergic receptor alpha-1 (Rattus norvegicus) (UniProt P15823+P23944+P43140); test: Percent inhibition of Alpha-1 adrenergic receptor by 1 uM of compound; type: protein assay
[14] = molecular target: T4, GABA-A receptor; anion channel (Rattus norvegicus) (UniProt O09028+P15431+P18506+P18508+P19969+P20236+P23574+P23576+P28471+P28473+P30191+P62813+P63079+P63138+Q91ZM7+Q9ES14); test: (§4) Percent inhibition of GABA-A benzodiazepine receptor at 1 uM; type: protein-complex assay
Method in brief: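 Incubated with 1.5×10^-9 M [³H]diazepam for 30 min at 4 °C, then filtered on GF/C and counted by scintillation. Nonspecific binding defined with 3×10^-6 M unlabelled diazepam.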

[15] = molecular target: Adrenergic receptor beta (Rattus norvegicus) (UniProt P18090+P10608+P26255); test: Percent inhibition of Beta adrenergic receptor by 1 uM of compound; type: protein assay
[16] = molecular target: T2, 5-hydroxytryptamine receptor 1A; test: In vitro ability to inhibit [3H]8-OH-DPAT binding to 5-HT1A receptor of rat hippocampus and the value ranges from 9 - 12; type: tissue-based
[17] = molecular target: T2, 5-hydroxytryptamine receptor 1A; test: The inhibition activity of 5-HT1A at 1 uM
[18] = Partition coefficient (logP); type: physicochemical; settings: octanol/water
[19] = molecular target: T3, Adrenergic receptor alpha-1 (Rattus norvegicus); test: The percent inhibition of Alpha-1 adrenergic receptor at 1 uM; type: protein assay
[20] = molecular target: T4, GABA-A receptor; anion channel (Rattus norvegicus); test: as §4; type: protein-complex assay; remark: listed apart in the source
Method in brief: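 Male Sprague-Dawley rat brain (cerebellum and pons-medulla removed) was homogenized in 0.32 M sucrose to give a 30000g pellet, resuspended in Tris-HCl pH 7.5. Membranes were incubated with 1.5×10^-9 M [³H]diazepam (2.0 mL final) for 30 min at 4 °C, GF/C filtered, washed ice-cold and scintillation counted. Nonspecific binding was taken with 3×10^-6 M cold diazepam. Drug was tested at 1 μM.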

D(2) dopamine receptor = D(2) dopamine receptor (Rattus norvegicus, UniProt P61169); test: In vitro ability to inhibit [3H]spiperone binding to Dopamine receptor D2 of rat limbic structures and the value ranges from 116 - 159.; type: tissue-based, Limbic system
Sequence of D(2) dopamine receptor (P61169 whole entry): as above

Rattus norvegicus [21] = species on record: Rattus norvegicus; test: Anti psychotic activity was evaluated from the ability to block discrete trial conditioned avoidance response (CAR) of rats and the value ranges from 26 - 143; type: functional; method in brief: as §3
Rattus norvegicus [22] = test: Compound was tested for antagonism of apomorphine-induced climbing behavior, after intraperitoneal dosing and the value ranges from 0.97 - 11.7; type: functional; settings: ip
Rattus norvegicus [23] = test: Compound was tested for antagonism of apomorphine-induced stereotyped behavior, after intraperitoneal dosing.; type: functional; settings: ip; method in brief: as §1
Rattus norvegicus [24] = test: Mean total score of In vivo ability (10.0 mg/kg) was to antagonize serotonin syndrome; type: functional
Rattus norvegicus [25] = test: Mean total score of in vivo ability (8.0 mg/kg) was to elicit serotonin syndrome; type: functional
[26] = molecular target: D(2) dopamine receptor (Rattus norvegicus) (UniProt P61169); test: In vitro ability to inhibit [3H]spiperone binding to Dopamine receptor D2 of rat limbic structures at 10 uM; type: tissue-based; settings: Limbic system
[27] = molecular target: T2, 5-hydroxytryptamine receptor 1A; test: In vitro ability to inhibit [3H]8-OH-DPAT binding to 5-hydroxytryptamine 1A receptor of rat hippocampus and the value ranges from 25 - 84; type: tissue-based
Rattus norvegicus [28] = species on record: Rattus norvegicus; test: Anti psychotic activity was evaluated from the ability to block discrete trial conditioned avoidance response (CAR) of rats and the value ranges from 32-61; type: functional; method in brief: as §3
Rattus norvegicus [29] = test: Compound was tested for antagonism of apomorphine-induced climbing behavior, after intraperitoneal dosing; 1.29-27.21; type: functional; settings: ip

With `O=C1c2ccccc2S(=O)(=O)N1CCCCN1CCN(c2ncccn2)CC1` [IPSAPIRONE] the AB50 (Rattus norvegicus [1]) was 42 mg/kg, the ED50 (Rattus norvegicus [2]) was 26 mg/kg and the ED50 (Rattus norvegicus [3]) was “inactive”. The Mean (Rattus norvegicus [4]) was 2.4 and the Mean (Rattus norvegicus [5]) was 8.4.
With `Cl.O=C1C2C3C=CC(CC3)C2S(=O)(=O)N1CCCCc1ccncc1` (configuration not stated) the inhibition [6] was 35%, the inhibition [7] was 0% and the AB50 (Rattus norvegicus [8]) was over 40 mg/kg.
With `Cl.O=C1c2ccccc2S(=O)(=O)N1CCCCN1CCN(c2nccnc2Cl)CC1` the AB50 (Rattus norvegicus [8]) was 40 mg/kg.
Work on `Cl.Cl.Cl.O=C1C2C3CCC(O3)C2S(=O)(=O)N1CCCCN1CCN(c2cccc(Cl)c2)CC1` (configuration not stated) yielded a pKi [9] of 7.47, an inhibition [10] of 55% and an AB50 (Rattus norvegicus [8]) of 40 mg/kg.
Compound `Cl.Cl.Cl.O=C1c2cscc2S(=O)(=O)N1CCCCN1CCN(c2ccc(Cl)nn2)CC1` has an AB50 (Rattus norvegicus [8]) of over 40 mg/kg.
For `Cl.O=C1[C@@H]2C3CCC(O3)[C@@H]2S(=O)(=O)N1CCCCN1CCN(c2cncc(Cl)n2)CC1` (some centres not stated), the inhibition [11] was 54%, the inhibition [7] was 10% and the AB50 (Rattus norvegicus [8]) was 40 mg/kg.
Compound `Cl.O=C1C2C3C=CC(CC3)C2S(=O)(=O)N1CCCCN1CCN(c2cncc(Cl)n2)CC1` (configuration not stated) has an inhibition [12] of 57% and an AB50 (Rattus norvegicus [8]) of 40 mg/kg.
Compound `CC1=C(C)CC2C(C1)C(=O)N(CCCCc1ccncc1)S2(=O)=O.Cl` (configuration not stated) has an inhibition [6] of 8%, an inhibition [10] of 56% and an AB50 (Rattus norvegicus [8]) of over 40 mg/kg.
In the case of `Cl.Cl.O=C1c2cscc2S(=O)(=O)N1CCCCN1CCN(c2ncccn2)CC1`, the AB50 (Rattus norvegicus [8]) was over 20 mg/kg.
Compound `O=C1CC2(CCCC2)CC(=O)N1CCCCN1CCN(c2ncccn2)CC1` [BUSPIRONE] has an inhibition [13] of 33%, an inhibition [14] of 0% and an inhibition [15] of 0%. The AB50 (Rattus norvegicus [1]) was 32 mg/kg, the Mean (Rattus norvegicus [4]) was 2.9 and the Mean (Rattus norvegicus [5]) was 6.1.
`Cl.O=C1[C@H]2C3CCC(O3)[C@H]2S(=O)(=O)N1CCCCc1ccncc1` (some centres not stated) showed an inhibition [6] of 0%, an inhibition [10] of 3% and an AB50 (Rattus norvegicus [8]) of 40 mg/kg.
For `Cl.Cl.O=C1C2C3C=CC(C4C=CC43)C2S(=O)(=O)N1CCCCN1CCN(c2ncccn2)CC1` (configuration not stated), the pKi [16] was 8.00, the pKi [17] was 8.00 and the logP [18] was 1.92. For the same compound, the inhibition [19] was 54%, the inhibition [20] was 0% and the pKi (D(2) dopamine receptor) was 6.87. The AB50 (Rattus norvegicus [21]) was 39 mg/kg, the ED50 (Rattus norvegicus [22]) was 3.38 mg/kg and the ED50 (Rattus norvegicus [23]) was 32.2 mg/kg. For the same compound, the Mean (Rattus norvegicus [24]) was 5.1 and the Mean (Rattus norvegicus [25]) was 3.9.
For `Cl.Cl.O=C1C2C3C=CC(CC3)C2S(=O)(=O)N1CCCCN1CCN(c2ncccn2)CC1` (configuration not stated), the AB50 (Rattus norvegicus [8]) was 40 mg/kg.
In the case of `CC1=C(C)CC2C(C1)C(=O)N(CCCCN1CCN(c3cncc(Cl)n3)CC1)S2(=O)=O.Cl.Cl.Cl` (configuration not stated), the inhibition [26] was 66% and the AB50 (Rattus norvegicus [8]) was 40 mg/kg.
With `CC1CC(=O)N(CCCCN2CCN(c3ncccn3)CC2)S(=O)(=O)N1.Cl` (configuration not stated) the AB50 (Rattus norvegicus [8]) was 40 mg/kg.
With `CC1CC(=O)N(CCCCN2CCN(c3cncc(Cl)n3)CC2)S(=O)(=O)N1.Cl.Cl.Cl` (configuration not stated) the inhibition [11] was 61%, the inhibition [7] was 4% and the AB50 (Rattus norvegicus [8]) was 32 mg/kg.
With `Cl.Cl.Cl.O=C1C2C3CCC(C3)C2S(=O)(=O)N1CCCCN1CCN(c2cccc(Cl)c2)CC1` (configuration not stated) the pKi [27] was 7.35, the inhibition [7] was 98% and the AB50 (Rattus norvegicus [28]) was 41 mg/kg. It also gave an ED50 (Rattus norvegicus [29]) of 16 mg/kg and an ED50 (Rattus norvegicus [23]) of 34 mg/kg.
`Cl.O=c1c2ccccc2[s+]([O-])n1CCCCN1CCN(c2cncc(Cl)n2)CC1` (configuration not stated) showed an inhibition [11] of 44%, an inhibition [7] of 0% and an AB50 (Rattus norvegicus [8]) of 40 mg/kg.
